Screens (PubChem BioAssay)
IMP-1 inh-1 – blocks Pseudomonas aeruginosa IMP-1 metallo-beta-lactamase; 0.45% of 290,000 active; purified IMP-1, nitrocefin hydrolysis, epi-absorbance fluorescence; inhibition, % at 5.6 µM; AID 1556;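 active means inhibition above the mean plus 3 SD of all compounds in the same screening run, cut at about 4.5% in these data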;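 further: 0% = IMP-1 with DMSO and 100% = DMSO wells lacking enzyme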
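System: purified IMP-1 / Input: IMP-1 dispensed at 0.2 nM / Medium: 50 mM HEPES pH 7.1, 50 µM ZnSO4, 0.05% Brij 35 / Timing: 15 min enzyme–compound preincubation, then 25 min nitrocefin reaction, 25 °C / Technique: plate fluorescence quenching by hydrolysis product, ex 480/em 530 nm / Repeats: singlicate testing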
PDI inh – inhibitors of human protein disulfide isomerase | inhibition, % at 10 µM | PDI insulin aggregation turbidity, A650, 90 min | P07237 | 0.052% of 350,000 active;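 active means mean inhibition across replicates of 30% or more, whatever share of single replicates reach that level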
VIM-2 inhibitor – blocks Pseudomonas aeruginosa VIM-2 metallo-beta-lactamase. purified VIM-2, nitrocefin hydrolysis, epi-absorbance fluorescence. inhibition, % at 5.6 µM. 0.89% of 290,000 active;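 active means inhibition above the mean of all tested compounds plus 3 SD, cutoff set per screening run, cut at about 7.5% in these data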;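 further: red hydrolysis product quenches plate fluorescence so inhibitors raise well fluorescence; 0% = enzyme with DMSO and 100% = DMSO without enzyme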
ERp5 block – ERp5 (human) disulfide isomerase inhibition; Q15084; ERp5 insulin aggregation, absorbance 650 nm, 90 min; inhibition, % at 9.99 µM; 0.05% of 350,000 active; AID 651711;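 active means mean replicate inhibition above about 25%, with every replicate also reaching it, limit read from the data, passing the limit was not always enough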
Target sequence (Q15084 whole entry, looked up): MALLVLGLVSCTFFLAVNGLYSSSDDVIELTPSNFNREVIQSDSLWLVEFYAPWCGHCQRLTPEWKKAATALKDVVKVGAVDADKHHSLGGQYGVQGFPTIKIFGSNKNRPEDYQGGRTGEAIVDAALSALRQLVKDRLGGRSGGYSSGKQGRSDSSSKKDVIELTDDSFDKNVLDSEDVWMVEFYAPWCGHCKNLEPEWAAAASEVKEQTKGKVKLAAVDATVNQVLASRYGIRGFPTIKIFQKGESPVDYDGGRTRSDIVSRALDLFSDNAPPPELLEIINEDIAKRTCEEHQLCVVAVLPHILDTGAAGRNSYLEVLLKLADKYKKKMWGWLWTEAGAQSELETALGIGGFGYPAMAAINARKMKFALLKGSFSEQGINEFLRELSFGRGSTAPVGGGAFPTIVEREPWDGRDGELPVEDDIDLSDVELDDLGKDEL
PvdQ acylase – P. aeruginosa PvdQ acylase inhibition; inhibition, % at 10 µM; 0.063% of 340,000 active; purified PvdQ acylase, fluorescence plate reader; AID 488965; in the data active means inhibition above about 30%, passing the limit was not always enough;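 further: 0% = vehicle neutral wells and 100% = reference inhibitor wells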
PglD inh – inhibitors of Campylobacter jejuni PglD acetyltransferase | inhibition, % at 12.5 µM | AID 602405 | 0.098% of 360,000 active | purified PglD enzyme, DTNB colorimetric CoA detection; in the data active means inhibition above about 16%, passing the limit was not always enough
IMP-1 inh-2 – selectivity counter-screen for VIM-2 inhibitors: IMP-1 metallo-beta-lactamase inhibitors. inhibition, % at 5.6 µM. purified IMP-1, nitrocefin hydrolysis, epi-absorbance fluorescence. 1,300 tested, under 10 active. shares compounds with VIM-2 inhibitor; call rule not given here;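 further: 0% = enzyme with vehicle and 100% = vehicle without enzyme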
VIM-2 FRET inh – VIM-2 FRET inhibition, artifact counter-screen. shares compounds with VIM-2 inhibitor. purified VIM-2, CCF2 FRET substrate hydrolysis. inhibition, % at 5.6 µM. 23% of 1,300 active. AID 1857;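 active means inhibition above the mean of all tested compounds plus 3 SD, cut at about 19% in these data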;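 further: 0% = VIM-2 plus DMSO and 100% = no enzyme wells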
TEM-1 counter – selectivity counter-screen for VIM-2 inhibitors: E. coli TEM-1 inhibitors. inhibition, % at 5.6 µM. Purified TEM-1, nitrocefin hydrolysis, epi-absorbance fluorescence. shares compounds with VIM-2 inhibitor. 3% of 1,300 active;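 active means inhibition above that campaign's mean inhibition plus 3 SD, cut at about 0.46% in these data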;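 further: 0% = TEM-1 with DMSO and 100% = TEM-1 with 100 µM potassium clavulanate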
Target sequence (P62593 whole entry, looked up): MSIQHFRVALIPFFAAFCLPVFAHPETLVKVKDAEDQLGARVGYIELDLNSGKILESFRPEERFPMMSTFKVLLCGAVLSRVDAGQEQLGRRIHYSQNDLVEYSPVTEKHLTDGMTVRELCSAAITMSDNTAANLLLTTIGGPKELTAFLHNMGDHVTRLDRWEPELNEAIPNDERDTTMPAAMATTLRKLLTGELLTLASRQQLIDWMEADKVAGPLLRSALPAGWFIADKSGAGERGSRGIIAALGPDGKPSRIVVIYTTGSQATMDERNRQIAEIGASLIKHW
VIM-2 confirm 2 – confirmation of P. aeruginosa VIM-2 metallo-beta-lactamase inhibitors | shares compounds with VIM-2 inhibitor | purified VIM-2, nitrocefin hydrolysis, epi-absorbance | inhibition, % at 5.6 µM | 96% of 1,300 active | AID 2187;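 active means inhibition of the VIM-2 beta-lactamase enzyme above about 11% from the earlier first-round screen, limit read from the data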;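 further: 0% = VIM-2 with DMSO and 100% = buffer wells without enzyme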
* = called active by the depositor; x = not tested or not shown. Most compounds without a hit are left out; they make up all but 1% or so of the library.

SMILES	IMP-1 inh-1	PDI inh	VIM-2 inhibitor	ERp5 block	PvdQ acylase	PglD inh	IMP-1 inh-2	VIM-2 FRET inh	TEM-1 counter	VIM-2 confirm 2
COc1cccc(C(=O)N2C[C@H]3[C@@H](c4ccccc42)[C@@H](CO)N3Cc2ccccc2Cl)c1	x	x	x	x	x	-1	x	x	x	x
Cc1ccc(-c2nnc3c4ccccc4c(C)nn23)cc1S(=O)(=O)N1CCN(CCO)CC1	-2	-3	25*	x	11	x	-2	14	-10	48*
O=C(O)CSCC(=O)N1CCc2c([nH]c3ccccc23)C1C(F)(F)F (stereo unspecified)	0	-5	-1	-1	-15	-2	x	x	x	x
O=C(CSc1nnc(NC(=O)c2ccccc2[N+](=O)[O-])s1)NCC1CCCO1 (stereo unspecified)	-2	-1	19*	2	-2	-5	-3	35*	-6	23*
CC(=O)Nc1c(C(=O)c2ccccc2)oc2ccccc12	0	0	2	x	1	-1	x	x	x	x
COc1ccc(/C=C2/SC(=S)N(Cc3ccccc3)C2=O)cc1O	0	-7	1	2	11	4	x	x	x	x
COC(=O)C[C@H]1C[C@H]2c3cc(NS(=O)(=O)c4ccccc4)ccc3O[C@H]2[C@@H](CO)O1	x	x	x	x	x	9	x	x	x	x
Cc1noc(C)c1NC(=O)Nc1cccc2c1O[C@@H](CN(C)C)[C@H](C)CN([C@@H](C)CO)C2=O	x	x	x	2	x	-6	x	x	x	x
Cc1cc(=O)oc2c3c(cc(OCC(=O)NCCCn4ccnc4)c12)OC(C)(C)CC3	1	x	15*	3	-17	5	-2	-7	-1	22*
O=C(Nc1ccccc1F)N1C[C@H]2[C@@H](c3ccccc31)[C@H](CO)N2C(=O)C1CC1	x	x	x	x	x	9	x	x	x	x
CCN(CC)CCN(C(=O)C1=COCCO1)c1nc2ccc(C)cc2s1	-1	-6	1	0	13	-1	x	x	x	x
Cn1c(N)c(C(=O)c2cc(-c3ccccn3)nc3ccccc23)c(=O)[nH]c1=O	-15	1	38*	x	-6	-15	-6	-14	-7	42*
COCCCn1c(-c2ccc(Cl)cc2)n[nH]c1=S	-3	7	6	x	16	-3	x	x	x	x
Cc1cc(NCCCN2CCOCC2)n2c(nc3ccccc32)c1C#N	-1	-12	40*	x	-10	4	-2	-9	-5	57*
Cc1ccc(C2=NN(C(=O)C3CCCO3)C(c3ccco3)C2)cc1 (stereo unspecified)	-2	11	14*	-1	-10	x	-3	27*	-6	17*
CCOC(=O)c1cnc2c(Cl)cccc2c1NCCN1CCOCC1	-2	22	2	1	9	x	x	x	x	x
O=C(CSc1nnc(NC(=O)c2ccccc2F)s1)NCC1CCCO1 (stereo unspecified)	-2	-5	15*	1	-3	-3	-3	28*	-7	17*
CCOC(=O)C1CCN(C(=O)C2CCN(C(=O)c3ccc([N+](=O)[O-])cc3)CC2)CC1	-4	-3	-1	x	-2	-3	x	x	x	x
COc1ccccc1N1CC(O)=C(c2nc3ccccc3c(=O)[nH]2)C1=N	-3	3	15*	1	-5	x	-4	-6	-9	23*
CN1C(=CC=C2C=C(I)C(=O)C(I)=C2)C(C)(C)c2ccccc21	1	-1	-1	6	0	1	x	x	x	x
O=C(Cc1ccccn1)N1CC(=O)N2[C@@H](CO)[C@@H](c3ccc(-c4ccccc4)cc3)[C@@H]2C1	x	x	x	-4	x	x	x	x	x	x
N#Cc1cccc(Nc2c3c(nc4ccccc24)CCC3)c1	-2	14	2	4	6	-6	x	x	x	x
O=C(C[C@H]1CC[C@@H]2[C@H](COC[C@H](O)CN2Cc2ccc(C(F)(F)F)cc2)O1)NCCc1ccccc1	x	x	x	0	x	-1	x	x	x	x
O=C1C(=O)N(c2nccs2)C(c2ccccc2F)/C1=C(\O)c1ccc2c(c1)OCCO2 (stereo unspecified)	1	-10	21*	2	-12	3	-3	33*	-5	22*
Cc1sc2ncnc(Oc3ccc(-n4ccnc4)cc3)c2c1C	-2	-6	74*	x	-6	-2	-2	-7	-5	85*
SMILES	IMP-1 inh-1	PDI inh	VIM-2 inhibitor	ERp5 block	PvdQ acylase	PglD inh	IMP-1 inh-2	VIM-2 FRET inh	TEM-1 counter	VIM-2 confirm 2
Cc1nc2ncccn2c1-c1csc(Nc2ccc(S(N)(=O)=O)cc2)n1	-3	-4	17*	1	-13	-3	-2	-3	-7	28*
Cc1ccc2cc3cc(C(=O)N4CC(C)CC(C)C4)oc3nc2c1 (stereo unspecified)	-5	1	-3	x	-10	1	x	x	x	x
CCOC(=O)c1cnc2c(C(F)(F)F)cccc2c1NCCCN1CCOCC1	0	0	20*	-2	-9	-4	-3	1	-6	27*
CN(Cc1ccccc1)S(=O)(=O)c1ccc2[nH]c(=O)oc2c1	-1	-4	-1	4	-16	-3	x	x	x	x
Clc1ccccc1-c1ccc(/C=N/n2cnnc2)o1	-4	-8	21*	x	9	1	-3	-1	-6	42*
CSc1sc(C(=O)NC(=O)NCc2ccncc2)c(C)c1-c1ccon1	-2	-4	32*	-4	2	x	-3	-7	-6	42*
C[C@@H]1CN([C@@H](C)CO)C(=O)c2cc(NC(=O)Nc3ccc(C(F)(F)F)cc3)ccc2O[C@@H]1CN(C)Cc1ccc(-c2ccccc2)cc1	x	x	x	-6	x	-2	x	x	x	x
COc1ccc(OC)c(C2=Nn3c(nnc3-c3cc(OC)c(OC)c(OC)c3)SC2)c1	-4	-1	13*	x	-8	0	-3	3	-6	26*
C[C@@H]1CN([C@@H](C)CO)C(=O)c2cc(NC(=O)Cn3cnnn3)ccc2O[C@@H]1CN(C)S(C)(=O)=O	x	x	x	-2	x	-2	x	x	x	x
Cn1c(-c2sccc2OCc2ccccc2)n[nH]c1=S	-2	11	35*	x	-12	6	-2	72*	-7	54*
O=[N+]([O-])c1ccc(N2CCN(c3ccccc3)CC2)cc1	-3	3	-1	-13	-5	-7	x	x	x	x
C=CCSc1nc2c(C(=O)OCC)nnn2c2ccccc12	-3	-12	28*	-1	-2	-3	-4	-4	-11	39*
CCC(c1n[nH]c(=S)n1-c1ccccc1)N(C)C (stereo unspecified)	-6	4	17*	1	-7	x	-3	34*	-4	26*
Oc1ccc2ccccc2c1-c1sc(Nc2ccccc2)n[n+]1-c1ccc(F)cc1	0	-12	17*	3	-6	1	4.9*	-4	1.3*	8.2*
Cc1c(OCC(=O)NCC2CCC(C(=O)NCCCO)CC2)ccc2c(-c3ccccc3)cc(=O)oc12 (stereo unspecified)	-1	1	0	-2	0	1	x	x	x	x
